Test results: ChEMBL document CHEMBL3124843, “Synthesis, cytostatic, antimicrobial, and anti-HCV activity of 6-substituted 7-(het)aryl-7-deazapurine ribonucleosides” (J Med Chem, 2014)
Active and inactive are the calls of the source. The rule behind the calls is not given here.

Key:
Pseudomonas aeruginosa [1] = assay: Antibacterial activity against multi-resistant Pseudomonas aeruginosa A/16575 after 24 hrs; format: functional, organism-based
CCRF-CEM = assay: Cytostatic activity against human CCRF-CEM cells after 72 hrs by MTT assay; format: functional, cell-based
How it was run: (§1)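 IC50 is the concentration that cuts cell growth by 50%, read by quantitative metabolic MTT staining after a 3-day treatment. The resistant sublines were made by raising the concentration of the cytotoxic drug step by step. CEM-DNR-bulk (daunorubicin-selected) stably overexpresses mrp-1. K562-TAX (paclitaxel-selected) expresses only mdr-1. HCT116p53−/− carries null p53 alleles. BJ and MRC-5 are nonmalignant fibroblasts.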

K562 [2] = assay: Cytostatic activity against human K562 cells after 72 hrs by MTT assay; format: functional, cell-based; details: K562, 72 h; how it was run: as §1
K562 [3] = assay: Cytostatic activity against paclitaxel-resistant human K562 cells after 72 hrs by MTT assay; format: functional, cell-based; details: K562, 72 h; how it was run: as §1
Candida parapsilosis = assay: Antifungal activity against Candida parapsilosis after 48 hrs; format: functional, organism-based
BJ = assay: Cytostatic activity against human BJ cells after 72 hrs by MTT assay; format: ADME, cell-based; how it was run: as §1
Escherichia coli [4] = assay: Antibacterial activity against multi-resistant Escherichia coli C/16702 after 24 hrs; format: functional, organism-based
Hepatitis C virus [5] = assay: Antiviral activity against Hepatitis C virus subtype 2a infected in human HuH7 cells; format: functional, organism-based, Hepacivirus hominis; details: genotype 2a, Huh-7
A549 = assay: Cytostatic activity against human A549 cells after 72 hrs by MTT assay; format: functional, cell-based; details: A549, 72 h; how it was run: as §1
Pseudomonas aeruginosa [6] = assay: Antibacterial activity against Pseudomonas aeruginosa CCM 3955 after 24 hrs; format: functional, organism-based
MRC5 = assay: Cytostatic activity against human MRC5 cells after 72 hrs by MTT assay; format: ADME, cell-based; details: MRC5, 72 h; how it was run: as §1
[7] = Cytotoxicity against human HuH7 cells infected with Hepatitis C virus subtype 1b; format: cell-based, Huh-7
Staphylococcus aureus [8] = assay: Antibacterial activity against Staphylococcus aureus CCM 3953 after 24 hrs; format: functional, organism-based
Candida albicans = assay: Antifungal activity against Candida albicans after 48 hrs; format: functional, organism-based
HL-60 = assay: Antiproliferative activity against human HL60 cells after 72 hrs by XTT assay; format: functional, cell-based; details: HL-60, 72 h
How it was run: (§2)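 Antiproliferative test on HL-60 promyelocytic leukemia and HeLa S3 cervical carcinoma cells growing in liquid suspension.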

[9] = Cytostatic activity against human CEM-DNR-bulk cells after 72 hrs by MTT assay; format: functional, cell-based; how it was run: as §1
Pichia kudriavzevii = assay: Antifungal activity against Candida crusei after 48 hrs; format: functional, organism-based
Candida tropicalis = assay: Antifungal activity against Candida tropicalis after 48 hrs; format: functional, organism-based
HCT-116 [10] = assay: Cytostatic activity against human HCT116 cells after 72 hrs by MTT assay; format: functional, cell-based; details: HCT-116, 72 h; how it was run: as §1
HCT-116 [11] = assay: Cytostatic activity against p53-deficient human HCT116 cells after 72 hrs by MTT assay; format: functional, cell-based; details: HCT-116, 72 h; how it was run: as §1
Staphylococcus aureus [12] = assay: Antibacterial activity against methicillin-resistant Staphylococcus aureus MRSA 4591 after 24 hrs; format: functional, organism-based
Enterococcus faecalis = assay: Antibacterial activity against Enterococcus faecalis CCM 4224 after 24 hrs; format: functional, organism-based
Hepatitis C virus [13] = assay: Antiviral activity against Hepatitis C virus subtype 1b infected in human HuH7 cells; format: functional, organism-based, Hepacivirus hominis; details: genotype 1b, Huh-7
[14] = system: Staphylococcus haemolyticus; assay: Antibacterial activity against methicillin-resistant Staphylococcus haemolyticus A/16568 after 24 hrs; format: functional, organism-based
[15] = Cytotoxicity against human HuH7 cells infected with Hepatitis C virus subtype 2a; format: cell-based, Huh-7
HepG2 = assay: Antiproliferative activity against human HepG2 cells after 72 hrs by XTT assay; format: functional, cell-based; details: HepG2, 72 h
Escherichia coli [16] = assay: Antibacterial activity against Escherichia coli CCM 3954 after 24 hrs; format: functional, organism-based
[17] = Antiproliferative activity against human HeLaS3 cells after 72 hrs by XTT assay; format: functional, cell-based; details: HeLa S3, 72 h; how it was run: as §2

Compound	Activity (Pseudomonas aeruginosa [1])	IC50 (CCRF-CEM)	IC50 (K562 [2])	IC50 (K562 [3])	Activity (Candida parapsilosis)	IC50 (BJ)	Activity (Escherichia coli [4])	EC50 (Hepatitis C virus [5])	IC50 (A549)	Activity (Pseudomonas aeruginosa [6])	IC50 (MRC5)	CC50 [7]	Activity (Staphylococcus aureus [8])	Activity (Candida albicans)	IC50 (HL-60)	IC50 [9]	Activity (Pichia kudriavzevii)	Activity (Candida tropicalis)	IC50 (HCT-116 [10])	IC50 (HCT-116 [11])	other results
O=c1[nH]cnc2c1c(-c1ccoc1)cn2[C@@H]1O[C@H](CO)[C@@H](O)[C@H]1O	inactive	9.03 µM	12.5 µM	14.5 µM	inactive	> 100 µM	inactive	22.3 µM	> 20 µM	inactive	> 100 µM	> 44 µM	inactive	inactive	6.37 µM	> 20 µM	inactive	inactive	10.3 µM	14.8 µM	Activity (Staphylococcus aureus [12]): inactive; Activity (Enterococcus faecalis): inactive; EC50 (Hepatitis C virus [13]): 4.54 µM; Activity [14]: inactive; CC50 [15]: > 44 µM; IC50 (HepG2): 12.1 µM; Activity (Escherichia coli [16]): inactive; IC50 [17]: > 20 µM
COc1ncnc2c1ccn2[C@@H]1O[C@H](CO)[C@@H](O)[C@H]1O	inactive	> 20 µM	> 20 µM	> 20 µM	inactive	> 100 µM	inactive	> 44 µM	> 20 µM	inactive	> 100 µM	> 44 µM	inactive	inactive	> 20 µM	> 20 µM	inactive	inactive	> 20 µM	> 20 µM	Activity (Staphylococcus aureus [12]): inactive; Activity (Enterococcus faecalis): inactive; EC50 (Hepatitis C virus [13]): > 44 µM; Activity [14]: inactive; CC50 [15]: > 44 µM; IC50 (HepG2): > 20 µM; Activity (Escherichia coli [16]): inactive; IC50 [17]: > 20 µM
Cc1nc(N)c2c(-c3cccs3)cn([C@@H]3O[C@H](CO)[C@@H](O)[C@H]3O)c2n1	inactive	> 20 µM	> 20 µM	> 20 µM	inactive	> 100 µM	inactive	> 44 µM	> 20 µM	inactive	> 100 µM	> 44 µM	inactive	inactive	> 20 µM	> 20 µM	inactive	inactive	> 20 µM	> 20 µM	Activity (Staphylococcus aureus [12]): inactive; Activity (Enterococcus faecalis): inactive; EC50 (Hepatitis C virus [13]): > 44 µM; Activity [14]: inactive; CC50 [15]: > 44 µM; IC50 (HepG2): > 20 µM; Activity (Escherichia coli [16]): inactive; IC50 [17]: > 20 µM
CSc1ncnc2c1c(-c1cc3ccccc3o1)cn2[C@@H]1O[C@H](CO)[C@@H](O)[C@H]1O	inactive	> 20 µM	17.2 µM	> 20 µM	inactive	67.2 µM	inactive	29.6 µM	> 20 µM	inactive	70.8 µM	> 44 µM	inactive	inactive	1.21 µM	> 20 µM	inactive	inactive	> 20 µM	> 20 µM	Activity (Staphylococcus aureus [12]): inactive; Activity (Enterococcus faecalis): inactive; EC50 (Hepatitis C virus [13]): 8.03 µM; Activity [14]: inactive; CC50 [15]: > 44 µM; IC50 (HepG2): > 20 µM; Activity (Escherichia coli [16]): inactive; IC50 [17]: 1.93 µM
